SMILES strings stand for the structures. Activity calls are given as the source filed them. The calls are words filed in the database; no cut-off is given here. Some results are limits rather than exact numbers.

Assay [1] deals with T1, Prostaglandin G/H synthase 1 (Ovis aries, UniProt P05979).
T1 sequence (P05979 whole entry): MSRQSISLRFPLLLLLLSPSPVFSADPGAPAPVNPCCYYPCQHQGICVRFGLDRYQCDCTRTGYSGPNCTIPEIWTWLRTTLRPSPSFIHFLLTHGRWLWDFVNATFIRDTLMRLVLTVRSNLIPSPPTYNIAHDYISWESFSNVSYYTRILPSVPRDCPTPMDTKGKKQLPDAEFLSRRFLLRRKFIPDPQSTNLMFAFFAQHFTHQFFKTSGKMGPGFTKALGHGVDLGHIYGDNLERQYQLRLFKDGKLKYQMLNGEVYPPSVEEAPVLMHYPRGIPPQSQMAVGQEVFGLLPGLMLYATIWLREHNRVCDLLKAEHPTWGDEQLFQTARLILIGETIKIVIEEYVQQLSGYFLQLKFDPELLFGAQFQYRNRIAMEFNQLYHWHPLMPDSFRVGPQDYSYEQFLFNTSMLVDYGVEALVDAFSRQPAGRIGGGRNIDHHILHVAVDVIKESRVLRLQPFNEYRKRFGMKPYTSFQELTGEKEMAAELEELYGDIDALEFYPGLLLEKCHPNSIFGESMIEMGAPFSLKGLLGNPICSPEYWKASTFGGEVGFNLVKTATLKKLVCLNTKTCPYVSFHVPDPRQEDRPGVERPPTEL
Kind of assay: Inhibition of ovine COX1 pre-incubated for 10 mins before arachidonic acid substrate addition by enzyme immunoassay. The essentials: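 Ovine COX-1 pre-incubated with inhibitor for 10 min at 37 °C, then 5 μM arachidonic acid for 2 min at 37 °C. Stopped with HCl; PGH2 reduced to PGF2α with SnCl2 and measured by competitive EIA (PG antibody, PG-acetylcholinesterase conjugate), absorbance at 412 nm.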

The target of assay [2] is T2, Fatty-acid amide hydrolase 1 (Rattus norvegicus, UniProt P97612).
T2 sequence (P97612 whole entry): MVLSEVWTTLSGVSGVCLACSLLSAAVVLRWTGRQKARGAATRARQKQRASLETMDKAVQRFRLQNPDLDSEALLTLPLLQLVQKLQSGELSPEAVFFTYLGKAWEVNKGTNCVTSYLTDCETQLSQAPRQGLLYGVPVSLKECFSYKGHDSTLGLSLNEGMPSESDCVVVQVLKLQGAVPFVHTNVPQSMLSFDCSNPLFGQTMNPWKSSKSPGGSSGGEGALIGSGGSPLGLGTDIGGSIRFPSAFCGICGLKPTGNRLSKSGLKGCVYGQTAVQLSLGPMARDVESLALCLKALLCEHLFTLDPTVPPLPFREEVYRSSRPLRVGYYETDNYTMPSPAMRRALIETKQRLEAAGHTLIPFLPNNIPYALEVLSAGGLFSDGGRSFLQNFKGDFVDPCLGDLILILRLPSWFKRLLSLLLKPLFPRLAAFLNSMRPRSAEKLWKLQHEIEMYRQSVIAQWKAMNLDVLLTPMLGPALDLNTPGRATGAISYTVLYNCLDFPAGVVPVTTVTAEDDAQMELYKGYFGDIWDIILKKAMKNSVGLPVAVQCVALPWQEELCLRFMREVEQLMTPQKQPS
Kind of assay: Inhibition of FAAH in Sprague-Dawley rat cerebellum membranes pre-incubated for 10 mins before addition of [3H]AEA substrate in presence of ethyl alcohol by liquid scintillation counting. Format: cell membranes, Membrane.

Assay [3] concerns the target T1, Prostaglandin G/H synthase 1. Put plainly: Inhibition of sheep COX1 pre-incubated for 5 mins before arachidonic acid substrate addition in presence of DMSO by peroxidase activity detection based oxygen electrode assay.
For assay [4], the target named is T3, Prostaglandin G/H synthase 2 (Homo sapiens) (UniProt P35354).
T3 sequence (whole entry): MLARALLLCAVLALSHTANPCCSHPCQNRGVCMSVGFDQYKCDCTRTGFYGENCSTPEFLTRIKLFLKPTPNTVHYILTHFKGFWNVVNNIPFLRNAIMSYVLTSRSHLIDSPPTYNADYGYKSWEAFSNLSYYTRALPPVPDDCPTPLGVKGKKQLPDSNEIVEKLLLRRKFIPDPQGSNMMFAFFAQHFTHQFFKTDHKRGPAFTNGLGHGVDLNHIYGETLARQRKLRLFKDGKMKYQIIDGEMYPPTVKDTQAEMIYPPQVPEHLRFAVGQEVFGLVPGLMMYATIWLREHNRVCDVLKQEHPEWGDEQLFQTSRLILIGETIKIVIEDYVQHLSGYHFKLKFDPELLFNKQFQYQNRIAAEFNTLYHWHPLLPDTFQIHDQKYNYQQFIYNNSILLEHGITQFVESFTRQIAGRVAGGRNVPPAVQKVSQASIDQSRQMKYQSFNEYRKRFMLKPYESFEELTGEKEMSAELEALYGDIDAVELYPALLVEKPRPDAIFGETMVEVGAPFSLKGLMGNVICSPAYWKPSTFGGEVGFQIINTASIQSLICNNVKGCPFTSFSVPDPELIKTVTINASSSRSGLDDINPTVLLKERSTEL
Kind of assay: Inhibition of human COX2 at 30 uM pre-incubated for 10 mins before substrate addition by enzyme immunoassay. The essentials: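 Human COX-2 pre-incubated with inhibitor 10 min at 37 °C, then 5 μM arachidonic acid for 2 min at 37 °C. Reaction stopped with HCl, PGH2 reduced to PGF2α by SnCl2, and PGF2α quantified by competitive EIA with PG-acetylcholinesterase conjugate, absorbance 412 nm. Single test concentration 30 μM.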

Assay [5] deals with T2, Fatty-acid amide hydrolase 1. Kind of assay: Inhibition of FAAH in rat brain homogenates pre-incubated for 10 mins before addition of [3H]anandamide and [3H]AEA substrates for 30 mins by liquid scintillation counting. As to conditions: read-out: IC50. The class given is tissue-based. The essentials:
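Rat whole-brain homogenate (50 ug protein/sample) in 50 mM TRIS pH 7.4, 0.05 % fatty acid free BSA; inhibitor pre-incubated 10 min, then 1 uM unlabelled AEA plus 0.6 nM [3H]-AEA added for 30 min at 37°C. Stopped with cold 1:1 CHCl3/MeOH; aqueous phase counted.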

The target in assay [6] is T4, Prostaglandin G/H synthase 2 (Ovis aries, UniProt P79208).
T4 sequence (P79208 whole entry): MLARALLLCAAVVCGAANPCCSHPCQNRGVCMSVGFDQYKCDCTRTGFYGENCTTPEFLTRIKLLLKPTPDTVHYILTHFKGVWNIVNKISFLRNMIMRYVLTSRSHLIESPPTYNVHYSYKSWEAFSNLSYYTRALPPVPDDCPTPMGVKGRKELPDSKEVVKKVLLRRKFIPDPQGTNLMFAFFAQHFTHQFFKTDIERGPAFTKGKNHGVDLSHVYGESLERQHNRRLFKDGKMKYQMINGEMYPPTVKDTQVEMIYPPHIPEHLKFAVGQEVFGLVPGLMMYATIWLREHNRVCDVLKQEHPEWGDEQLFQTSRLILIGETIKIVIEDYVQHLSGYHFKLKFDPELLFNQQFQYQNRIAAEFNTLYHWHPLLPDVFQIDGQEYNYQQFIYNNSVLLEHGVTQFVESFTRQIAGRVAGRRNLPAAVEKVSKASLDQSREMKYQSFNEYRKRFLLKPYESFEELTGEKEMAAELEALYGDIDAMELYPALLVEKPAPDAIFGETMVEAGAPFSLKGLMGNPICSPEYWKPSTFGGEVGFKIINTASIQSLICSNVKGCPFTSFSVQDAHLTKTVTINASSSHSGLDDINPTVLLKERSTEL
Put plainly: Inhibition of sheep COX2 pre-incubated for 5 mins before […] substrate addition by peroxidase activity detection based oxygen electrode assay.

The target of assay [7] is T1, Prostaglandin G/H synthase 1. Kind of assay: Inhibition of sheep COX1 pre-incubated for 5 mins before arachidonic acid substrate addition in presence of ethanol by peroxidase activity detection based oxygen electrode assay.
Assay [8] addresses T5, Fatty-acid amide hydrolase 1 (Rattus norvegicus) (UniProt P97612).
T5 sequence (whole entry): T2 sequence (P97612 whole entry)
As to conditions: Brain, 30 uM.

The target of assay [9] is T6, Prostaglandin G/H synthase 2 (Homo sapiens, UniProt P35354).
T6 sequence (P35354 whole entry): T3 sequence (whole entry)
Put plainly: Inhibition of human COX2 pre-incubated for 10 mins before substrate addition by enzyme immunoassay.

The target of assay [10] is T5, Fatty-acid amide hydrolase 1 (Rattus norvegicus). Put plainly: Potency index, ratio of IC50 for carprofen to IC50 for compound against FAAH in rat brain homogenates pre-incubated for 10 mins before addition of [3H]anandamide and [3H]AEA substrates for 30 mins by liquid scintillation counting. The class given is tissue-based.

With `Cc1cccnc1NC(=O)C(C)c1ccc(CC(C)C)cc1` (stereo unspecified), the IC50 – broadly, the concentration needed to halve the response being measured – in assay [1] was found to be 170 µM; in assay [2], 0.5 µM; in assay [3], 60 µM; in assay [5], 66 µM; in assay [6], 20 µM; in [7], 240 µM. In addition, in assay [4], the inhibition (as a rule, the relative decrease from the control value, in per cent) was 30%.
Turning to `COc1ccccc1Cn1c2ccc(Cl)cc2c2ccc(C(C)C(=O)O)cc21` (racemic), the IC50 in assay [1], in assay [5] and in [9] was over 100 µM in each case. Also, the inhibition entry in assay [8] was “inactive”.
In the case of `CC(C(=O)O)c1ccc2c(c1)[nH]c1ccccc12` (racemic), the IC50 in assay [1] is over 100 µM; in [5], 4.6 µM; in assay [9] it was over 100 µM.
For the molecule `COC(=O)C(C)c1ccc2c(c1)[nH]c1ccc(Cl)cc12` (racemic), the IC50 in assay [1] was over 100 µM; in [5], 22.1 µM; in assay [9] it was over 100 µM.
Turning to `CC(C(=O)Nc1ccccc1)c1ccc2c(c1)[nH]c1ccc(Cl)cc12` (racemic), the IC50 in assay [1] was over 100 µM; in [5] it was 2.9 µM; in [9], over 100 µM. For the same molecule, the Ratio IC50 in assay [10] came to 26.
